Data on 19 molecules can be found in ChEMBL document CHEMBL4811233, “Synthesis, Structure-Activity Relationships, and Antiviral Activity of Allosteric Inhibitors of Flavivirus NS2B-NS3 Protease” (J Med Chem, 2021).

One series concerns the target Nonstructural protein 3 (Zika virus, UniProt A0A024AXB9). The series can be described thus: Inhibition Zika virus NS2B (47 to 95 residues)/NS3 (1 to 170 residues) protease expressed in Escherichia coli BL21 using 7-amino-4-methylcoumarin as substrate by fluorescence assay. In outline: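 Single-chain NS2B(47–95)–Gly4-Ser-Gly4–NS3(1–170) enzyme at 1 nM in 20 mM HEPES pH 7.3 with 0.05% Triton X-100. Compound (1 nM–10 µM, triplicate) is preincubated 10 min before adding Bz-Nle-Lys-Lys-Arg-AMC at 20 µM. Fluorescence (Ex 360/Em 460 nm) is read every 30 s. IC50 comes from dose-response fitting of initial velocities, 3 independent experiments with SD.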

The subject of series [1] is Zika virus. The series can be described thus: Antiviral activity against Zika virus infected in human U87 cells assessed as reduction in infectious virus in supernatant by measuring infection of Vero cells preincubated with viral infected […] cells for 48 hrs and measured following infection of supernatants with Vero cells for 7 days by microscopy. Type of series: functional. Conditions: U-87 MG. In outline:
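U87 cells (2×10^4/well, DMEM with 2% FBS monolayer) infected with ZIKV FLR strain (passage-3 stock) at MOI 0.01 for 1 h, then washed. Compound added in triplicate for 48 h at 37 °C. Supernatant half-log dilutions are titrated on Vero cells in quadruplicate for 7 days, with CPE read by microscopy plus MTT. EC68 is the half-log TCID50 reduction versus control; ≥2 independent experiments.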

A further series has as its system U-87 MG. The series can be described thus: Cytotoxicity against human U87 cells assessed as inhibition of proliferation at 10 uM by MTT assay. Type of series: cell-based. The settings on record: u-87mg atcc.
The next series relates to Vero. The series can be described thus: Cytotoxicity against African green monkey Vero cells assessed as inhibition of proliferation at 10 uM by MTT assay. Type of series: cell-based. Conditions: chlorocebus sabaeus. (In general: Formazan colour is commonly taken as a measure of viable cells.)
Series [2] concerns the target Genome polyprotein (dengue virus type 2, UniProt P29990). The series can be described thus: Inhibition Dengue serotype-2 NS3B/NS3 protease using 7-amino-4-methylcoumarin as substrate by fluorescence assay.
In series [3] the target is Genome polyprotein (West Nile virus, UniProt P06935). The series can be described thus: Inhibition West Nile virus NS3B/NS3 protease using 7-amino-4-methylcoumarin as substrate by fluorescence assay.
Genome polyprotein (West Nile virus, UniProt P06935), sequence (P06935 1371-1501 limits assumed): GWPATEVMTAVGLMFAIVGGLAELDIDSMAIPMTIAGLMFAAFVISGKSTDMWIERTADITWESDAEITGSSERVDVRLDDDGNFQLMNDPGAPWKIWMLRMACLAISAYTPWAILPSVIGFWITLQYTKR
Genome polyprotein (West Nile virus, UniProt P06935), sequence (P06935 1502-2120 limits assumed): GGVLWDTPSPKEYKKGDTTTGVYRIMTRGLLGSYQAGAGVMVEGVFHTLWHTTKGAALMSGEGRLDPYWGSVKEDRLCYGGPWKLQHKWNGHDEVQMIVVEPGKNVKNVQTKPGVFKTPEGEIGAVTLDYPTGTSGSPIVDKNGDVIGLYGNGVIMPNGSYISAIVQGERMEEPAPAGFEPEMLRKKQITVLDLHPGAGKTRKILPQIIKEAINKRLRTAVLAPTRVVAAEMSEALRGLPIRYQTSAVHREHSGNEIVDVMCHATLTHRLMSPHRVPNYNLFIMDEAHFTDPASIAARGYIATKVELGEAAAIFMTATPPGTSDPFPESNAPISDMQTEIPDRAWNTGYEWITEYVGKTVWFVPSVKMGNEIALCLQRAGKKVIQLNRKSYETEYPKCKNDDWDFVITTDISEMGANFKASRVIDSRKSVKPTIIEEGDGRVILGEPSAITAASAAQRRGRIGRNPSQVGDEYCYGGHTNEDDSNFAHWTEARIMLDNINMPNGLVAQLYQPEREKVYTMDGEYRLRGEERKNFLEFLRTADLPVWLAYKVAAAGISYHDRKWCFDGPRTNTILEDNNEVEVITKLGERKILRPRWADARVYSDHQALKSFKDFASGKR
In series [4] the test system is Zika virus. The series can be described thus: Antiviral activity against Zika Serotype 2 infected mouse model assessed as inhibition of viral load in plasma at 30 mg/kg treated for 3 days. Format: functional. The settings on record: 72 h, time 3 day.
The subject of series [5] is Zika virus. The series can be described thus: Antiviral activity against Zika Serotype 2 infected mouse model assessed as inhibition of viral load in brain at 30 mg/kg treated for 3 days. Format: functional. Conditions: 72 h, time 3 day.
Series [6] relates to Zika virus. The series can be described thus: Antiviral activity against Zika virus infected in human U87 cells assessed as inhibition of viral replication at 10 uM. Type of series: functional, organism-based.

The source made the active and inactive calls. The rule behind the calls is not given here.

Nonstructural protein 3, sequence (A0A024AXB9 whole entry, the tested form may be a part): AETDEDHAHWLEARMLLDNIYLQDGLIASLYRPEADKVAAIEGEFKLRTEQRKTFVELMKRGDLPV
Genome polyprotein (dengue virus type 2, UniProt P29990), sequence (P29990 1346-1475 limits assumed): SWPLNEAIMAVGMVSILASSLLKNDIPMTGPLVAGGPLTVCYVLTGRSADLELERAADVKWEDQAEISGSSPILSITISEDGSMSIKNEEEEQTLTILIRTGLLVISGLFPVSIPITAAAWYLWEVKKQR
Genome polyprotein (dengue virus type 2, UniProt P29990), sequence (P29990 1476-2093 limits assumed): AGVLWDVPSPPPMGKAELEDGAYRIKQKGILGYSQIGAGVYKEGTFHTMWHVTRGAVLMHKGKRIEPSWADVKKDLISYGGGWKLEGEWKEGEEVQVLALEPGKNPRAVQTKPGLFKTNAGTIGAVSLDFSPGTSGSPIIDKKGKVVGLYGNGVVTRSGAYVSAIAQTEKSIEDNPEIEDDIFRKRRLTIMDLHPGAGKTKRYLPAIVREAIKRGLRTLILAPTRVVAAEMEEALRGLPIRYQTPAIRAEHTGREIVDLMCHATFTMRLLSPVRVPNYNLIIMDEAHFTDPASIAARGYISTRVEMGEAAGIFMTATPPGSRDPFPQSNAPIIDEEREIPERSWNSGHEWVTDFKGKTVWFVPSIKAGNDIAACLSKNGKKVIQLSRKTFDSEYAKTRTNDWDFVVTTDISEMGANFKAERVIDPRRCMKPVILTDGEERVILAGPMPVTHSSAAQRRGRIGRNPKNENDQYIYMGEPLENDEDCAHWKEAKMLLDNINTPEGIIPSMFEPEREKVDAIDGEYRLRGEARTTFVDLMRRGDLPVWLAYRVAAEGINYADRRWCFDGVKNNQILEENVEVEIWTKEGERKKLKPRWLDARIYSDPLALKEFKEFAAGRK

The molecule `NCc1ccc(-c2ncc(OCC3CCNCC3)nc2-c2ccc(C3CCOCC3)nc2)cc1` showed an IC50 on Nonstructural protein 3 of 1000 nM. Besides, the EC68 in the series on Zika virus [1] was found to be 3 µM. In addition, the Activity result in the series on U-87 MG and in the series on Vero was “Non-Toxic” in each case.

For the molecule `c1cc(-c2ccc(-c3ncc(OCC4CCNCC4)nc3-c3ccc(-c4ccsc4)cc3)cc2)cs1`, the half-inhibitory concentration (IC50) against Genome polyprotein [2] came to 3600 nM; at Nonstructural protein 3, 1400 nM; against Genome polyprotein [3] it was 6600 nM.

`NCc1ccc(-c2ncc(OCC3CCNCC3)nc2-c2ccc(-c3ccoc3)cc2)cc1`: the IC50 against Genome polyprotein [2] amounted to 590 nM; against Genome polyprotein [3], 780 nM. Besides, the EC68 in the series on Zika virus [1] amounted to 0.3 µM. In addition, the values for the inhibition in vivo at 30 mg/kg in the series on Zika virus [4] and in the series with Zika virus [5] were 96% and 98%, respectively.

In the case of `NCc1ccc(-c2ccc(NCC3CCNCC3)nc2-c2ccc(-c3ccoc3)cc2)cc1`, the IC50 on Genome polyprotein [2] is 860 nM; against Nonstructural protein 3, 790 nM; at Genome polyprotein [3] it was 1300 nM. In the series with Zika virus [1], the EC68 was 1.2 µM.

Regarding `NCc1ccc(-c2ncc(OCC3CCNCC3)nc2-c2ccc(C3CCOCC3)cc2)cc1`, the IC50 against Genome polyprotein [2] was 2400 nM; against Nonstructural protein 3, 130 nM; at Genome polyprotein [3], 820 nM. Further, the EC68 in the series on Zika virus [1] is 0.6 µM. Moreover, the Activity result in the series on U-87 MG and in the series on Vero was “Non-Toxic” throughout.

As for `NCc1ccc(-c2ncc(OCC3CCNCC3)nc2-c2ccc3[nH]ccc3c2)cc1`, the figures for the IC50 at Genome polyprotein [2] and on Genome polyprotein [3] were 640 nM and 930 nM, respectively. Besides, the EC68 in the series with Zika virus [1] worked out at 2.5 µM.

Consider `CC(C)(C)C(=O)OCc1ccc(-c2ncc(OCC3CCNCC3)nc2-c2ccc(COC(=O)C(C)(C)C)cc2)cc1`, for which the results for the IC50 against Genome polyprotein [2], against Nonstructural protein 3 and against Genome polyprotein [3] were 13400 nM, 9800 nM and 20000 nM, respectively.

For `NCc1ccc(-c2ncc(OCC3CCNCC3)nc2-c2ccc(-c3cn[nH]c3)cc2)cc1`, the IC50 against Genome polyprotein [2] was found to be 210 nM; against Nonstructural protein 3 it was 760 nM. Further, in the series on Zika virus [1], the EC68 worked out at 2.5 µM.

For the molecule `CC(C)(C)c1ccc(-c2ncc(OCC3CCNCC3)nc2-c2ccc(C(C)(C)C)cc2)cc1`, the IC50 was determined as 8400 nM against Genome polyprotein [2], 3100 nM against Nonstructural protein 3 and 9500 nM on Genome polyprotein [3]. Besides, the EC68 in the series on Zika virus [1] is 5 µM.

Take `ONCc1ccc(-c2ncc(OCCC3CCNCC3)nc2-c2ccc(CNO)cc2)cc1`: the results for the IC50 against Genome polyprotein [2], against Nonstructural protein 3 and on Genome polyprotein [3] were 3800 nM, 1600 nM and 3200 nM, respectively.

With `Brc1ccc(-c2ncc(OCC3CCNCC3)nc2-c2ccc(Br)cc2)cc1`, the IC50 on Genome polyprotein [2] was 35000 nM; against Nonstructural protein 3, 21700 nM; against Genome polyprotein [3], more than 50000 nM. The EC68 in the series on Zika virus [1] was more than 10 µM.

Regarding `NCc1ccc(-c2ncc(OCC3CCNCC3)nc2-c2ccc(-c3ccncc3)cc2)cc1`, the IC50 was more than 50000 nM at Genome polyprotein [2], 26500 nM against Nonstructural protein 3 and more than 50000 nM at Genome polyprotein [3].

At Nonstructural protein 3, `NCc1ccc(-c2nc(OCC3CCNCC3)cnc2-c2ccc(-c3ccoc3)cc2)cc1` displayed an IC50 of 680 nM. The EC68 with Zika virus [1] is 1.2 µM.

Regarding `NCc1ccc(-c2ncc(NCC3CCNCC3)nc2-c2ccc(-c3ccoc3)cc2)cc1`, the IC50 against Genome polyprotein [2] worked out at 290 nM; against Nonstructural protein 3 it was 400 nM; at Genome polyprotein [3], 510 nM. Besides, in the series with Zika virus [1], the EC68 is 1.2 µM.

Regarding `NCc1ccc(-c2ncc(OCC3CCNCC3)nc2-c2ccc(Oc3ccccc3)cc2)cc1`, the IC50 is more than 50000 nM against Genome polyprotein [2], 32600 nM at Nonstructural protein 3 and more than 50000 nM against Genome polyprotein [3].

With `NC(=O)c1ccc(-c2ncc(OCC3CCNCC3)nc2-c2ccc(-c3ccoc3)cc2)cc1`, the IC50 against Genome polyprotein [2] is 980 nM; against Nonstructural protein 3, 1100 nM; on Genome polyprotein [3] it was 1340 nM. Further, the EC68 with Zika virus [1] is 2.5 µM.

In the case of `CC(Oc1cnc(-c2ccc(CN)cc2)c(-c2ccc(-c3ccoc3)cc2)n1)C1CCNCC1` (racemic), at Nonstructural protein 3, inhibition was half-maximal at 240 nM (IC50). Moreover, the EC68 in the series with Zika virus [1] is 1.2 µM.

On to `NCc1ccc(-c2ncc(OCC3CCNCC3)nc2-c2ccc(O)cc2)cc1`, for which the EC68 with Zika virus [1] is more than 10 µM. Moreover, the inhibition result in the series on Zika virus [6] is “inactive”.

Regarding `CNCc1ccc(-c2ncc(OCC3CCNCC3)nc2-c2ccc(-c3ccoc3)cc2)cc1`, the IC50 on Genome polyprotein [2] was determined as 730 nM; on Genome polyprotein [3], 870 nM. The EC68 with Zika virus [1] was 1.2 µM.

The IC50 is the concentration needed to halve the response being measured. The term inhibition in vivo denotes the relative decrease from the control value, in per cent.
